Test results as given in ChEMBL document CHEMBL1148318, “Synthesis and antibacterial activity of a novel class of 4'-substituted 16-membered ring macrolides derived from tylosin” (2004).
In brackets after ≈: the same amount, converted by molar mass.

Columns and labels:
Type in all cases: functional
Haemophilus influenzae = experiment: In vitro antibacterial activity against ampicillin resistant Haemophilus influenzae 33929
Outline: (§1)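 MIC determined by agar dilution per NCCLS recommendations. Strains: S. pneumoniae 49619 (erythromycin-susceptible); S. pneumoniae 700904 and S. pyogenes 2912 (erm-encoded MLSB-resistant); S. pneumoniae 7701 and S. pyogenes 1323 (mef-encoded efflux-resistant); H. influenzae 33929 (ampicillin-resistant).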

Streptococcus pneumoniae [1] = experiment: In vitro antibacterial activity against efflex resistant Streptococcus pneumoniae 7701; outline: as §1
Streptococcus pneumoniae [2] = experiment: In vitro antibacterial activity against erythromycin susceptible Streptococcus pneumoniae 49619; outline: as §1
Streptococcus pyogenes [3] = experiment: In vitro antibacterial activity against efflex resistant Streptococcus pyogenes 1323; outline: as §1
Streptococcus pyogenes [4] = experiment: In vitro antibacterial activity against macrolide-lincosamide-streptogramin resistant Streptococcus pyogenes 2912; outline: as §1
Staphylococcus aureus = experiment: In vitro antibacterial activity against erythromycin susceptible Staphylococcus aureus 25923
Outline: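 MIC by agar dilution following NCCLS recommendations; S. aureus 25923 is an erythromycin-susceptible strain.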

Streptococcus pneumoniae [5] = experiment: In vitro antibacterial activity against macrolide-lincosamide-streptogramin resistant Streptococcus pneumoniae 700904; outline: as §1

Compound | MIC (Haemophilus influenzae) [µg/mL] | MIC (Streptococcus pneumoniae [1]) [µg/mL] | MIC (Streptococcus pneumoniae [2]) [µg/mL] | MIC (Streptococcus pyogenes [3]) [µg/mL] | MIC (Streptococcus pyogenes [4]) [µg/mL] | MIC (Staphylococcus aureus) [µg/mL] | MIC (Streptococcus pneumoniae [5]) [µg/mL]
CC[C@H]1OC(=O)C[C@@H](O)[C@H](C)[C@@H](O[C@@H]2O[C@H](C)[C@@H](OC(=O)NCCc3ccccc3)[C@H](N(C)C)[C@H]2O)[C@@H](CC=O)C[C@@H](C)C(=O)/C=C/C(C)=C/[C@@H]1CO[C@@H]1O[C@H](C)[C@@H](O)[C@@H](OC)[C@H]1OC | 16 (≈ 17.4 µM) | 2 (≈ 2.18 µM) | 1 (≈ 1.09 µM) | 0.25 (≈ 0.272 µM) | > 64 | 2 (≈ 2.18 µM) | > 64
CC[C@H]1OC(=O)C[C@@H](O)[C@H](C)[C@@H](O[C@@H]2O[C@H](C)[C@@H](OC/C=C/c3cnc4ccccc4c3)[C@H](N(C)C)[C@H]2O)[C@@H](CC=O)C[C@@H](C)C(=O)/C=C/C(C)=C/[C@@H]1CO[C@@H]1O[C@H](C)[C@@H](O)[C@@H](OC)[C@H]1OC | 4 (≈ 4.26 µM) | 0.0625 (≈ 0.0665 µM) | 0.0625 (≈ 0.0665 µM) | 0.0625 (≈ 0.0665 µM) | 8 (≈ 8.52 µM) | 0.5 (≈ 0.532 µM) | 1 (≈ 1.06 µM)
C=CCO[C@H]1[C@H](N(C)C)[C@@H](O)[C@H](O[C@H]2[C@@H](CC=O)C[C@@H](C)C(=O)/C=C/C(C)=C/[C@H](CO[C@@H]3O[C@H](C)[C@@H](O)[C@@H](OC)[C@H]3OC)[C@@H](CC)OC(=O)C[C@@H](O)[C@@H]2C)O[C@@H]1C | 8 (≈ 9.85 µM) | 0.5 (≈ 0.616 µM) | 0.5 (≈ 0.616 µM) | 0.125 (≈ 0.154 µM) | 32 (≈ 39.4 µM) | 1 (≈ 1.23 µM) | > 64
CC[C@H]1OC(=O)C[C@@H](O)[C@H](C)[C@@H](O[C@@H]2O[C@H](C)[C@@H](O/C=C\Cc3cnc4ccccc4c3)[C@H](N(C)C)[C@H]2O)[C@@H](CC=O)C[C@@H](C)C(=O)/C=C/C(C)=C/[C@@H]1CO[C@@H]1O[C@H](C)[C@@H](O)[C@@H](OC)[C@H]1OC | 4 (≈ 4.26 µM) | 0.0625 (≈ 0.0665 µM) | 0.0625 (≈ 0.0665 µM) | 0.0625 (≈ 0.0665 µM) | 16 (≈ 17 µM) | 0.5 (≈ 0.532 µM) | 0.5 (≈ 0.532 µM)
CC[C@H]1OC(=O)[C@H](C)[C@@H](O[C@H]2C[C@@](C)(OC)[C@@H](O)[C@H](C)O2)[C@H](C)[C@@H](O[C@@H]2O[C@H](C)C[C@H](N(C)C)[C@H]2O)[C@](C)(O)C[C@@H](C)C(=O)[C@H](C)[C@@H](O)[C@]1(C)O [ERYTHROMYCIN] | 4 (≈ 5.45 µM) | 8 (≈ 10.9 µM) | 0.06 (≈ 0.0818 µM) | 16 (≈ 21.8 µM) | > 64 | 0.5 (≈ 0.681 µM) | > 64
CC[C@H]1OC(=O)C[C@@H](O)[C@H](C)[C@@H](O[C@@H]2O[C@H](C)[C@@H](O[C@H]3C[C@@](C)(O)[C@@H](O)[C@H](C)O3)[C@H](N(C)C)[C@H]2O)[C@@H](CC=O)C[C@@H](C)C(=O)/C=C/C(C)=C/[C@@H]1CO[C@@H]1O[C@H](C)[C@@H](O)[C@@H](OC)[C@H]1OC [TYLOSIN] | 8 (≈ 8.73 µM) | 0.25 (≈ 0.273 µM) | 0.25 (≈ 0.273 µM) | 0.25 (≈ 0.273 µM) | > 64 | 2 (≈ 2.18 µM) | 64 (≈ 69.9 µM)
